Screening data from PubChem.
CXCR6 inh: blocks human CXCR6 beta-arrestin recruitment; O00574; CHO-K1 PathHunter CXCR6 beta-arrestin, luminescence; inhibition, % at 20 µM; 0.36% of 360,000 active; in the data active = inhibition above about 34%, passing the limit was not always enough;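 also: antagonist mode with CXCL16 agonist at 10 nM final; 0% = 10 nM CXCL16 with DMSO and 100% = unstimulated wells without agonist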
HTR2A ag: activates the mouse 5-HT2A serotonin receptor | P35363 | CHO-K1 mHTR2A beta-arrestin complementation, luminescence; percent of 30 µM serotonin response | activation, % at 7.6 µM | 0.66% of 360,000 active;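 active = activation above a run cutoff, the mean activation of all tested compounds plus 3 SD, cut at about 14% in these data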;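 also: 0% = plate median of compound wells and 100% = 30 µM serotonin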
CCR6 antagonist: antagonists of human CCR6 receptor; P51684; inhibition, % at 20 µM; CHO-K1 CCR6 PathHunter beta-arrestin, luminescence, CCL20-stimulated; 0.49% of 340,000 active; AID 493098;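 active = compounds whose inhibition of the agonist-driven luminescence signal at 20 µM reaches about 50%, limit read from the data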;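 also: cells stimulated with CCL20 at 14 nM final; plate controls were DMSO with CCL20 for no effect and DMSO without agonist for full effect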
Target sequence (P51684 whole entry, looked up): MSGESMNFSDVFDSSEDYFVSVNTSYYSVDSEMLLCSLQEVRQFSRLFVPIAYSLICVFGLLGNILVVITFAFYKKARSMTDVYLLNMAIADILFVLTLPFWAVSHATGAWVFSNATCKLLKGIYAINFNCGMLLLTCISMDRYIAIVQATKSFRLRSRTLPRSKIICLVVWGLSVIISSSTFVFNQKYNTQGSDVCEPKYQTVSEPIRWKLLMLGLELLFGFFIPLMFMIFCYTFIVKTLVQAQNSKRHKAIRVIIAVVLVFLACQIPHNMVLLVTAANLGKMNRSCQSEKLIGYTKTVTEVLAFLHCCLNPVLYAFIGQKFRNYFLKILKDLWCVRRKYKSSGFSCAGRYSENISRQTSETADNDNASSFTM
APJ antagonist: APJ receptor antagonism | P35414 | inhibition, % at 20 µM | 0.32% of 330,000 active | CHO-K1 APJ beta-arrestin complementation, luminescence;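 active = inhibition above about 40% at 20 µM, limit read from the data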;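 also: cells challenged with 10 nM apelin-13 agonist together with compound; plate controls were apelin-13 plus DMSO wells for no effect and DMSO wells lacking apelin-13 for full effect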
APJ agonist: agonists of human APJ apelin receptor | activation, % at 20 µM | CHO-K1 APJ PathHunter beta-arrestin, luminescence; 0% DMSO wells, 100% apelin | AID 2520 | P35414 | 0.11% of 330,000 active;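 active = activation more than six SD over the plate average, tested at 20 µM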;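 also: 0% = DMSO alone and 100% = apelin-13 at 10 nM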
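Test system – PathHunter CHO-K1 APJ (AGTRL-1) beta-arrestin reporter cells · Input – 1000 cells/well · Compound – single test compound dose, 20 µM final, 1% DMSO · Times – compound stimulation 90 min at 25 °C, detection 60 min · Technique – beta-gal luminescence · Read-out basis – APJ–arrestin association signal · Control set – negative DMSO alone, positive Apelin-13 at 10 nM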
EBI2 antag: EBI2 (human) antagonism; P32249; EBI2 beta-arrestin recruitment, luminescence, 7a,25-OHC stimulated; inhibition, % at 5 µM; 0.81% of 360,000 active; in the data active = inhibition above about 38%;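 also: enzyme fragment complementation signal reports receptor beta-arrestin coupling in cells; 0% = agonist plus DMSO wells and 100% = wells without agonist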
EBI2 antag conf: EBI2 (human) antagonism, single concentration confirmation; EBI2 beta-arrestin luminescence, 7a,25-OHC antagonism; 29% of 2,400 active; AID 651997; shares compounds with EBI2 antag; inhibition, % at 5 µM;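 active = inhibition of at least 50%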
EBI2 ag: EBI2 agonism counter-screen | shares compounds with EBI2 antag | EBI2-expressing cells, agonist mode, luminescence, 60 min; 0% vehicle, 100% 7α,25-dihydroxycholesterol control | activation, % at 5 µM | 2,400 tested, under 10 active;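 active = activation of at least 50%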
bGal counter: inhibits E. coli beta-galactosidase, counter-screen for EBI2 antagonists; shares compounds with EBI2 antag; purified beta-galactosidase, luminescent Galacton Star, 15 min; inhibition, % at 5 µM; 1% of 2,400 active;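 active = replicate-average signal at least 3 plate SD below neutral wells, shown as high inhibition, flagging enzyme-inhibiting false positives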;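 also: 0% = DMSO wells with enzyme and 100% = wells lacking enzyme; higher means stronger loss of beta-gal luminescence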
Numbers without * were called inactive; . = no result shown. Most compounds without a hit are left out; they make up all but 2.1% or so of the library.

SMILES	CXCR6 inh	HTR2A ag	CCR6 antagonist	APJ antagonist	APJ agonist	EBI2 antag	EBI2 antag conf	EBI2 ag	bGal counter
Cc1ccc(C(=O)NNC(=O)CSc2nc(N)cc(N)n2)cc1	-11	1	-8	2	2	-3	.	.	.
S=C(Nc1ccc(Br)cc1Cl)NN1CCOCC1	3	1	3	27	-2	-2	.	.	.
O=C(/C=C/c1ccc(Cl)cc1)N1CCN(c2ccc([N+](=O)[O-])c(N3CCOCC3)c2)CC1	-5	4	19	.	.	96*	88*	1	0
COc1ccc(/C=C(/CC(=O)Nc2ccccc2)c2nc3ccccc3s2)cc1	5	-3	15	-15	-3	-19	.	.	.
COc1ccccc1N1CCN(C(=O)c2cc3c(s2)-c2ccccc2OC3)CC1	4	7	2	10	-1	85*	82*	2	-8
O=C(COc1ccc(Cl)cc1)N1CCN(c2ccc([N+](=O)[O-])c(N3CCOCC3)c2)CC1	-10	0	6	-7	-2	85*	61*	0	9
CN1CCN(NC(=O)/C=C/c2ccc(Br)cc2)CC1	2	-4	2	6	5	78*	48	-1	-9
CCOC(=O)C1CCN(C(=O)COc2ccc(Br)cc2Br)CC1	-6	-2	7	3	-4	44*	15	1	7
O=[N+]([O-])c1ccc(Cl)cc1Sc1cccc2cccnc12	2	-5	-14	8	-3	5	.	.	.
CCCCN(CCCC)CCCNC(=O)CC1Oc2ccc(C)cc2NC1=O (configuration not stated)	1	0	1	14	-4	-11	.	.	.
CCOC(=O)C1=C(O)/C(=C/c2ccccn2)SC1=Nc1ccc(Cl)cc1	7	3	24	20	-1	88*	86*	1	8
Cc1ccc(N2CCN(c3ccc(C)cc3)C2c2cccnc2)cc1	-10	0	19	-22	3	68*	28	0	-12
CCN(CC)CCNC(=O)C1CCN(S(=O)(=O)N2CCCCC2)CC1	-15	1	7	10	-2	-10	.	.	.
O=C(O)c1cccc(N2CCCCS2(=O)=O)c1	-15	5	4	-1	-3	-3	.	.	.
CCn1c(SCc2ccc(Cl)cc2Cl)nc2nc3c(cc2c1=O)CCCC3	9	-2	18	-4	-2	63*	39	0	13
CCN(CC(=O)Nc1ccccc1OC)C(=O)CC1CCCC1	-6	-6	2	-3	2	0	.	.	.
C[C@@H]1CN([C@H](C)CO)C(=O)c2cccc(NC(=O)NC3CCCCC3)c2O[C@@H]1CN(C)C(=O)Nc1ccc(C(F)(F)F)cc1	-6	8	-1	0	-1	72*	46	-1	-11
CCCOC(=O)/C=C/c1c(C)[nH]c(=O)[nH]c1=O	-13	-1	-5	-6	6	-16	.	.	.
CCOC(=O)c1ccc(NC(=O)CN2C(=O)CN(C(C)=O)C2=S)cc1	-1	3	18	6	-2	-1	.	.	.
O=c1[nH]c(CN2CCN(S(=O)(=O)c3ccc(Cl)cc3)CC2)nc2cc(Cl)ccc12	-11	1	-2	8	-3	89*	69*	0	9
O=C(Oc1ccccc1)c1ccc(NC(=O)c2ccco2)cc1	1	1	11	-2	4	7	.	.	.
C/C(=N\Nc1nccnc1Cl)c1c(F)c(F)c(F)c(F)c1F	2	0	4	-1	-3	-5	.	.	.
COCCCn1c(SCc2ccccc2)nc2cc(OC)c(OC)cc2c1=N	-8	-8	38	12	-2	54*	48	-1	-2
COc1cccc(CNC(=O)CN2C(=O)COc3ccc(S(=O)(=O)N4CCOCC4)cc32)c1	5	0	6	12	-3	-12	.	.	.
Cc1ccc(CNC(=O)c2ccc(S(=O)(=O)N3CCCCCC3)cc2)cc1	3	-2	.	.	.	72*	35	-1	-8
SMILES	CXCR6 inh	HTR2A ag	CCR6 antagonist	APJ antagonist	APJ agonist	EBI2 antag	EBI2 antag conf	EBI2 ag	bGal counter
Cc1ccc(S(=O)(=O)N2CCN(C(=O)/C=C/c3ccccc3)CC2)cc1C	0	13	7	20	0	89*	76*	-1	-8
CCN1CCN(CC(=O)N2N=C(c3cccs3)CC2c2ccc(OC)c(OC)c2)C(=O)C1=O (configuration not stated)	2	-1	5	7	-1	-3	.	.	.
COc1cc(C)ccc1OCC(=O)Nc1nnc(C2CC2)s1	-4	6	0	-5	1	-14	.	.	.
COc1ccc(NC(=S)Nc2cc(C(F)(F)F)ccc2F)cc1	0	4	17	5	-2	43*	8	0	-11
COc1cc(-c2nnc(COc3ccc4cc(Br)ccc4c3)o2)cc(OC)c1OC	3	1	8	15	-1	56*	14	1	1
O=C1C=C(Nc2ccc(Cl)cc2)CC(c2ccccc2)C1 (configuration not stated)	-2	-2	16	6	-1	70*	55*	0	8
CC(=O)NCCNC(=O)C1(C)Cc2c(-c3ccccc3)ccnc2O1 (configuration not stated)	1	2	.	.	.	-6	.	.	.
COc1cc(C2C(Oc3ccccc3C)C(=O)N2Cc2ccc(F)cc2)cc(OC)c1OC (configuration not stated)	1	4	15	-8	-3	4	.	.	.
COc1cc(/C=C2\CCC(C)C3=C(c4cc(OC)c(OC)c(OC)c4)C(C#N)=C(N)OC32)cc(OC)c1OC (configuration not stated)	3	0	17	.	.	45*	20	0	10
Cc1ccc(CNC(=O)c2ccc(COc3ccccc3)cc2)cc1	1	-7	15	6	1	52*	56*	-1	-19
COc1ccc(C(CNC(=O)CNC(=O)c2ccc(F)cc2)N2CCCC2)cc1 (configuration not stated)	6	-2	6	-6	-5	11	.	.	.
CC1CN=C(Nc2cccc(S(=O)(=O)N(C)C)c2)S1 (configuration not stated)	-10	0	3	7	-2	-16	.	.	.
O=C(CN1C(=O)C2CCCCC2C1=O)OCC(=O)c1ccc(Cl)s1 (configuration not stated)	0	-6	16	12	-3	-10	.	.	.
COc1ccc(CCCNC(=O)C2CCC(=O)N(Cc3ccc(Cl)cc3)C2)cc1 (configuration not stated)	2	-4	11	-25	-2	49*	24	0	9
